Like-named read-outs stand apart in the source and are kept apart here. Values belong to the compound of their own block, whether it stands above or below them.
Assays:
XO = conditions: cited from earlier work
[1] = biological target: T1, XO (isolated from bovine milk) (Bos taurus, UniProt P80457); experiment: Fluorescence titrations; type: binding; conditions: for Kd: binding constant K
Summary of the method: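 Intrinsic fluorescence of bovine milk XO (0.16 U mL−1) titrated with test compound at 0–26.7 μM, at 298, 304 and 310 K. Excitation 280 nm, emission 300–500 nm, slit 5.0 nm. Mixtures equilibrated 30 min before reading. Compound-only control at each concentration; PBS blank for background correction. Final DMSO below 1%.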

[2] = biological target: T1, XO (isolated from bovine milk); experiment: Enzyme kinetic studies; type: biochemical
Summary of the method: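 Bovine milk XO. Reversibility: xanthine held at 0.25 mM, XO varied 0.03–0.15 U mL−1 (five levels), test compound at 0, 10, 20 and 30 μM, velocity plotted against [XO]. Inhibition type: XO 0.025 U mL−1, xanthine 0.0625–0.1875 mM, same compound levels. Lineweaver–Burk double-reciprocal analysis, with linear secondary replots of slope and Y-intercept against [compound].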

[3] = biological target: T1, XO (isolated from bovine milk); experiment: XO inhibition assay; type: biochemical
[4] = biological target: T1, XO (isolated from bovine milk); experiment: Fourier translation infrared spectroscopy, secondary structure of XO; conditions: XO 0.5 U mL^−1 with AUR
Summary of the method: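 FT-IR of bovine milk XO (0.5 U mL−1), alone and with test compound (200 μM), at room temperature. Spectra collected over 1800–1400 cm−1 at 4 cm−1 resolution, 128 scans co-added, background subtracted. Secondary-structure fractions quantified by split-peak fitting of the amide I band (1600–1700 cm−1).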

[5] = 298, 304 and 310 K (taken as constant)

T1 sequence (P80457 whole entry): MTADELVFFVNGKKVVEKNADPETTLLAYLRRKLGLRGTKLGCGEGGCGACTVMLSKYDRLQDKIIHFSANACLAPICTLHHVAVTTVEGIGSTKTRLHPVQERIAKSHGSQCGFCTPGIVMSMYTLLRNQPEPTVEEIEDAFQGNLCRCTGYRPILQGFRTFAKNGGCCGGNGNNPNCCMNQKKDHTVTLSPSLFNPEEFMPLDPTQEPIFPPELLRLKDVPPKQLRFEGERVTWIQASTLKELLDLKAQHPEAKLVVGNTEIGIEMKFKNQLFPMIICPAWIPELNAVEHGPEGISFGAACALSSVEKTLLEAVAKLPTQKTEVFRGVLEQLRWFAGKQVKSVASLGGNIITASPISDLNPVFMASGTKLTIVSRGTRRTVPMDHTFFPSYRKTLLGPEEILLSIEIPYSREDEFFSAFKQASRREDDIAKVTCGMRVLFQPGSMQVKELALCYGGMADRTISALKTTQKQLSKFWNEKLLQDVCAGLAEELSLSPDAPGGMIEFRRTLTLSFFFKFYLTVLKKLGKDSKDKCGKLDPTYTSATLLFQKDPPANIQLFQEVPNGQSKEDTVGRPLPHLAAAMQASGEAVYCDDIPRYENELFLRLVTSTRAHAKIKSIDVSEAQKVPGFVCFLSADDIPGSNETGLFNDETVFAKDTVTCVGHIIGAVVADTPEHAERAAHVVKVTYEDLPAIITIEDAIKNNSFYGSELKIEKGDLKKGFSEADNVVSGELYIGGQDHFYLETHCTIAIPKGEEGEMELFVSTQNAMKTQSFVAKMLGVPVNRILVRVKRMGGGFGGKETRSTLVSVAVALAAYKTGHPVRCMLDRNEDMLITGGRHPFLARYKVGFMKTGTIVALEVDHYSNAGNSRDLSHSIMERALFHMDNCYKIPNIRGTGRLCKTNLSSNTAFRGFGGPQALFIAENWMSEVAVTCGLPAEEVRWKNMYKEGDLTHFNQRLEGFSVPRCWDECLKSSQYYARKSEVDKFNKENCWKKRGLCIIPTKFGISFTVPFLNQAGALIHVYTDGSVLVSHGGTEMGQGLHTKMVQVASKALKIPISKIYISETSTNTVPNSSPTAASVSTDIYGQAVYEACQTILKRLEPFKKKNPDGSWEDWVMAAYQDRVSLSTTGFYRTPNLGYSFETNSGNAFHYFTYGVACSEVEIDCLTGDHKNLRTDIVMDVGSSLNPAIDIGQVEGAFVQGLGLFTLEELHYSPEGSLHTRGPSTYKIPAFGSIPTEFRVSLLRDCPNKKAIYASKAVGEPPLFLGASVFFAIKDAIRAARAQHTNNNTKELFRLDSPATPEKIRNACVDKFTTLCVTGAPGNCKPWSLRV

SMILES: O=c1c(O)c(-c2ccc(O)c(O)c2)oc2cc(O)cc(O)c12 [Quercetin, quercetin]
inhibition type (XO): mixed-type | IC50 (XO; ref 18 (Zhang et al.)): 2.74 ± 0.04 µM

fluorescence quenching mechanism [1]: static quenching process | ΔH [1, 5]: 3.1 kcal/mol | ΔS [1, 5]: 121.95 J mol^−1 K^−1 | lg K ([1]; 298 K): 4.096 | number of binding sites n ([1]; 298 K): 0.977 | quenching constant Ksv ([1]; 298 K): 16190 L/mol | lg K ([1]; 304 K): 4.155 | number of binding sites n ([1]; 304 K): 0.993 | quenching constant Ksv ([1]; 304 K): 15450 L/mol | ΔG ([1]; 304 K): -8.858 kcal/mol | lg K ([1]; 310 K): 4.184 | number of binding sites n ([1]; 310 K): 1.006 | quenching constant Ksv ([1]; 310 K): 14370 L/mol | ΔG ([1]; 310 K): -9.032 kcal/mol | Kd ([1]; 298 K): 80.2 µM | Kd ([1]; 304 K): 70 µM | Kd ([1]; 310 K): 65.4 µM | Ki [2]: 1.8 µM | ratio (α) of Kis to Ki [2]: 0.31 | uncompetitive inhibition constant (Kis) ([2]; binding to XO–xanthine complex): 0.56 µM | inhibition reversibility ([2]; plots of v vs [XO], AUR 0–30 μM, xanthine 0.25 mM): reversible | IC50 [3]: 7.62 ± 0.401 µM | β-Sheet content of XO ([4]; free XO 17.50): 12.07% | β-Turn content of XO ([4]; free XO 40.37): 23.31% | α-Helix and random structure content of XO ([4]; free XO 42.13): 64.62%
SMILES: O=C1/C(=C/c2ccc(O)c(O)c2)Oc2cc(O)cc(O)c21 [AUR, Aureusidin]
inhibition type ([2]; Lineweaver–Burk plot, XO 0.025 U mL^−1, AUR 0–30 μM): mixed-type (competitive and noncompetitive)

SMILES: O=C1/C(=C/c2ccc(O)c(O)c2)Oc2cc(O)ccc21 [sulfuretin]
IC50 (XO; ref 24 (Muzychka et al.)): 3.1 ± 0.38 µM

Source: PMC9827282 (RSC Advances, 2023)
